Key:
MCF7 [1] = assay: Effective concentration against human ER positive MCF-7 breast cancer cell line evaluated by luciferase assay; assay type: functional, cell-based
Outline: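 ER-positive MCF-7 cells stably transfected with the ERE_wtc-luc reporter plasmid (MCF-7 2a). Cells were exposed to the compound over a concentration range. ER binding to the estrogen response element drives luciferase expression, which was measured to build concentration–activation curves relative to estradiol. EC50 was taken from these curves.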

[2] = target: Prostaglandin G/H synthase 1 (Ovis aries) (UniProt P05979); assay: Inhibitory concentration against ovine cyclooxygenase-1 evaluated by enzyme linked immunosorbent assay
MCF7 [3] = assay: Treatment upon control (T/C) against hormone dependent MCF-7 breast cancer cells at 10 uM concentration; conditions: Homo sapiens

Structure (SMILES) | EC50 (MCF7 [1]) | IC50 [2] | T/C at 10 µM (MCF7 [3])
CCc1c(-c2ccc(O)cc2)nc(-c2ccc(O)cc2)n1-c1ccc(O)cc1 | 77 nM | > 200 µM | –
Oc1ccc(-c2nc(-c3ccc(O)cc3Cl)cn2-c2ccc(O)cc2)cc1 | – | 8.4 µM | 50%
Oc1ccc(-n2cc(-c3ccc(O)cc3Cl)nc2-c2ccc(O)cc2Cl)cc1 | – | 8.4 µM | 0%
Oc1ccc(-c2cn(-c3ccc(O)cc3)c(-c3ccc(O)cc3)n2)cc1 | – | 12.2 µM | –
C[C@]12CC[C@@H]3c4ccc(O)cc4CC[C@H]3[C@@H]1CC[C@@H]2O [ESTRADIOL] | 0.08 nM | – | –

From ChEMBL document CHEMBL1141119, “Synthesis and pharmacological evaluation of 1H-imidazoles as ligands for the estrogen receptor and cytotoxic inhibitors of the cyclooxygenase” (J Med Chem, 2005)
